According to publication PMC3141330 (Biochemistry, 2010):
Several values for one entry are separate records, joined by “and”; a condition that tells them apart may be missing. Equal values may be shown once. Entries after “also recorded” stand apart in the source; their conditions may differ.

Columns and labels:
[1] = system: Hsp90-dependent client proteins; conditions: CFTRΔF508 and wild-type CFTR; ref [36]; cited from earlier work
Hsp70 and Hsp90 = conditions: ref [18], cited from earlier work
CHIP [2] = biological target: T1, CHIP (Homo sapiens, UniProt Q9UNE7); experiment: ITC: C-terminal peptides of Hsp70 or Hsp90; assay type: binding; conditions: dimer and tetramer species of CHIP, data not shown
T1 sequence (Q9UNE7 1-303): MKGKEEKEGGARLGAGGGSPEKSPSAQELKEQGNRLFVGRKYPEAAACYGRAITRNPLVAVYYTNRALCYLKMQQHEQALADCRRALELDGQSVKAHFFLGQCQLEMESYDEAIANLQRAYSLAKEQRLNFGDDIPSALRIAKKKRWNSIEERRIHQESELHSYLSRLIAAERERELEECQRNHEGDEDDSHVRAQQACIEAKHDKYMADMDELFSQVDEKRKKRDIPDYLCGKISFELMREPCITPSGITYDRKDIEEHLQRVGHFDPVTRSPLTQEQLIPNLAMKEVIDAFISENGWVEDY

CHIP [3] = biological target: T1, CHIP; assay type: biochemical; conditions: discussion summary
How it was run: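 Reactions contained 0.091 µM human UBE1, 20 µM UbcH5c, 20 µM CHIP, 100 µM Hsp70 T13G ±188 µM model client peptide. Buffer: 50 mM Tris pH 7.4, 150 mM KCl, 10 mM NaCl, 3 mM MgCl2, 10 mM ATP, 0.1 mM βME. Preincubated 30°C ~10 min, started with 0.5 mM ubiquitin. Timed aliquots ran on Coomassie SDS-PAGE; ubiquitin per CHIP monomer fitted linearly early (slope = rate); three independent experiments, SD.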

HER2/neu = conditions: Hsp90 inhibition in cells; CHIP-dependent; ref [17]; cited from earlier work
Hsp90 [4] = conditions: human Hsp90; ref [19]; cited from earlier work
CHIP [5] = conditions: 'normal' non-Hsp90 inhibited cells, cycloheximide; ref [17]; cited from earlier work
[6] = system: Hsp90 in BT474 breast cancer cells; experiment: Quantitative Western blot: Hsp90 in BT474 cells after 17-AAG; assay type: cell-based; conditions: BT474, 0.178 µM 17-AAG, 7 or 14 hours; Hsp90 dimer; same as normal
How it was run: (§1)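 BT474 cells, seeded overnight, were exposed to 0.178 µM test compound (Hsp90 inhibitor) for 7 or 14 h; untreated cells were harvested at 15 h. Cells were counted, then lysed in SDS buffer. Extract from 35,000 cells (Hsp70, Hsp90, HOP) or 70,000 cells (CHIP) was blotted with ECL detection against a linear purified-protein calibration series. Values were converted via cell number and a cell volume of 3.5×10⁻⁶ µl.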

Hsp90 [7] = conditions: ref [32]; cited from earlier work
[8] = system: Hsp70 in BT474 breast cancer cells; experiment: Quantitative Western blot: Hsp70 in BT474 cells after 17-AAG; assay type: cell-based; conditions: BT474, 0.178 µM 17-AAG, 7 or 14 hours; ~10 µM (monomer) under normal conditions
How it was run: as §1

[9] = system: HER2 in BT474 breast cancer cells; experiment: Western blot: HER2 in BT474 cells after 17-AAG; assay type: cell-based; conditions: BT474, 0.178 µM 17-AAG, 7 or 14 hours; qualitative, GAPDH loading control
[10] = system: CHIP in BT474 breast cancer cells; experiment: Quantitative Western blot: CHIP in BT474 cells after 17-AAG; assay type: cell-based; conditions: BT474, 0.178 µM 17-AAG, 7 or 14 hours; CHIP monomer; constant versus normal
How it was run: as §1

[11] = system: HOP in BT474 breast cancer cells; experiment: Quantitative Western blot: HOP in BT474 cells after 17-AAG; assay type: cell-based; conditions: BT474, 0.178 µM 17-AAG, 7 or 14 hours; HOP monomer; same as normal
How it was run: as §1

Hsp90 [12] = experiment: Competition pull-down: HOP versus GST-CHIP for Hsp90; assay type: binding
How it was run: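 GST-CHIP (10 µM) and His6-Hsp90 (10 µM), or subsets as controls, were mixed with 3–30 µM His6-HOP in 50 mM Tris pH 7.4, 10 mM NaCl, 5 mM βME. Mixtures were held on ice ~10 min, then rotated with glutathione agarose at 4°C for 1 h and washed 4×. Bound protein was eluted in SDS buffer and resolved by Coomassie SDS-PAGE.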

Hsp90 [13] = experiment: Control Ni-NTA pull-down of HOP by His6-Hsp90; assay type: binding; conditions: 20 µM His6-Hsp90, 20 µM HOP without His6-tag, 150 mM KCl, 3 mM MgCl2, Ni-NTA, 4°C
Hsp70 = conditions: ref [35]; cited from earlier work

Carboxyl terminus of Hsc70-interacting protein [CHIP]
degradation of CFTR on increase in CHIP concentration (in words) [1]: leads to degradation of a cystic fibrosis causing mutant of Hsp70/Hsp90 client protein CFTR, CFTRΔF508; also recorded: also leads to degradation of wild-type CFTR
effect of CHIP over-expression on Hsp70 levels (in words) (Hsp70 and Hsp90; over-expression of CHIP): decrease in Hsp70 levels
effect of CHIP on half-life of Hsp70 and Hsp90 (in words) (Hsp70 and Hsp90): greatly decreased the half-life of both Hsp70 and Hsp90, with degradation of Hsp70 being more pronounced
binding of both CHIP oligomeric species to Hsp70 (in words) (CHIP [2]): both oligomeric species of CHIP bind Hsp70 with the same binding affinity and stoichiometry
rate of ubiquitination at substrate concentrations much above KM (CHIP [3]): ~ 0.1 ubiquitin molecules attached/CHIP monomer/minute

COC1=C2C[C@@H](C)C[C@H](OC)[C@H](O)[C@@H](C)/C=C(\C)[C@H](OC(N)=O)[C@@H](OC)/C=C\C=C(/C)C(=O)NC(=CC1=O)C2=O [geldanamycin]
degradation of HER2/neu (in words) (HER2/neu): rapid degradation of the Hsp70/Hsp90 client protein HER2/neu

Hsp90: heat shock induced homo-dimeric molecular chaperone; recombinant His6-Hsp90β
kcat of ATP hydrolysis by Hsp90 (Hsp90 [4]): ~ 0.09 min^−1

HER2: oncoprotein, Hsp70/Hsp90 client protein
half life of HER2 in normal cells (CHIP [5]): less than 1 hour

C=CCNC1=C2C[C@@H](C)C[C@H](OC)[C@H](O)[C@@H](C)/C=C(\C)[C@H](OC(N)=O)[C@@H](OC)/C=C\C=C(/C)C(=O)NC(=CC1=O)C2=O [17-AAG]
Hsp90 level upon 17-AAG treatment [6]: ~ 5 µM
degradation of HER2/neu (in words) (HER2/neu): client proteins such as the oncoprotein HER2/neu undergo rapid CHIP-dependent degradation; also recorded: rapid degradation of the Hsp70/Hsp90 client protein HER2/neu
binding to Hsp90 (in words) (Hsp90 [7]): binds to the ATP binding pocket and renders the chaperone unable to facilitate client protein folding process
total Hsp70 cellular concentration upon 17-AAG treatment [8]: 39 µM and ~ 39 µM
HER2 levels upon 17-AAG treatment (in words) [9]: decrease in HER2 levels
CHIP concentration upon 17-AAG treatment [10]: ~ 0.1 µM
HOP level upon 17-AAG treatment [11]: ~ 3 µM

Hsp70/Hsp90 organizing protein [HOP]
competition with CHIP for binding to Hsp90 (in words) (Hsp90 [12]; 3-30 µM His6-HOP, 10 µM GST-CHIP, 10 µM His6-Hsp90, 50 mM Tris pH 7.4, 10 mM NaCl, 5 mM βME, 4°C 1 hour, glutathione agarose): CHIP does not pull-down HOP through Hsp90, but that HOP and CHIP compete for binding to Hsp90; also recorded: HOP is competing with CHIP for binding to Hsp90
binding of HOP to CHIP, control (in words) (Hsp90 [12]; control lanes, glutathione agarose pull-down with GST-CHIP): HOP does not bind to CHIP
pull-down of HOP by Hsp90 (in words) (Hsp90 [13]): the HOP and Hsp90 interaction is stable; also recorded: HOP does not bind non-specifically to the resin but binds to Hsp90

Hsp70: heat shock induced monomeric molecular chaperone; recombinant His6-Hsp70
kcat for client peptide stimulated hydrolysis of ATP by Hsp70 (Hsp70): 0.0017 to 0.005 s⁻¹
